TAAR1 agonist = human TAAR1 agonism | activation, % at 3 µM | Q96RJ0 | AID 624467 | 360,000 tested, 0.99% active | CHO RD-HGA16 TAAR1, Fluo-8 calcium fluorescence; vehicle wells 0%, saturating PEA agonist 100%;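 active means activation above the mean activation of all test compounds in the run plus 3 SD, cut at about 38% in these data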
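System: CHO RD-HGA16 cells carrying human TAAR1 plus Gα16; Incubation: 17-24 h seeding, 75 min 37 °C dye, 30 min RT; Measured by: Fluo-8 fluorescence, 5 s baseline then 140 s kinetic read; Control set: DMSO and PEA EC100; Replication: single well for each compound.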
OXTR agonist = human OXTR agonism; 320,000 tested, 0.32% active; AID 2435; CHO-OTR cells, Fluo-8 calcium fluorescence; normalized: DMSO 0%, oxytocin 100%; activation, % at 3 µM;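 active means activation above the mean of all tested compounds plus 3 SD, cutoff set per screening run, cut at about 20% in these data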;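 further: peak over basal fluorescence ratio from a 100 s FLIPR kinetic read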
Target sequence (P30559 whole entry, looked up): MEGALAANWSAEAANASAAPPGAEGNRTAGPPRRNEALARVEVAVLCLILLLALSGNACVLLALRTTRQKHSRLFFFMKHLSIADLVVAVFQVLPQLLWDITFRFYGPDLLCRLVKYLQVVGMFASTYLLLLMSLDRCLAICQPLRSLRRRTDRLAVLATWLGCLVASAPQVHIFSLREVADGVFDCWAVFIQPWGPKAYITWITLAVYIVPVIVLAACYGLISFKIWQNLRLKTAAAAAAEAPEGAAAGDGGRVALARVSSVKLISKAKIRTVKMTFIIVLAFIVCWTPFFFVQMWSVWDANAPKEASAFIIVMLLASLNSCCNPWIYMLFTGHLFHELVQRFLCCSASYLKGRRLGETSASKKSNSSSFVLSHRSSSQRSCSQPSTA
OXTR potentiator = human OXTR potentiation | CHO-OTR cells, Fluo-8 calcium fluorescence, potentiator mode; 0% = oxytocin EC15, 100% = EC100 | activation, % at 3 µM | 320,000 tested, 0.061% active | AID 2445;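 active means activation above that plate's cutoff, the mean activation of tested compounds plus 3 SD, cut at about 6.6% in these data, passing the limit was not always enough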
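System: human OTR in CHO cells; Also added: sub-maximal oxytocin, roughly EC15; Timing: compound 6 min at room temperature before oxytocin, 100 s read; Technique: Fluo-8 intracellular calcium fluorescence, ex 470-495, em 515-575 nm; Controls: oxytocin EC15 low and EC100 high; Replication: singlicate.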
TAAR1 antagonist = human TAAR1 antagonism | Q96RJ0 | CHO RD-HGA16 TAAR1, Fluo-8 calcium fluorescence, antagonist | inhibition, % at 3 µM | 360,000 tested, 1.5% active | AID 624466;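 active means inhibition above a per-plate cutoff, the mean inhibition of test compounds on that plate plus 3 SD, cut at about 49% in these data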
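Assay system: RD-HGA16 CHO cells with stable hTAAR1 and Gα16 / Reagent: EC80 β-phenethylamine stimulus / Doses: 3 µM, single point / Timing: dye loading 75 min at 37 °C, then 30 min room temperature / Measured by: Fluo-8 intracellular calcium dye fluorescence, real-time kinetic reads / Controls: vehicle wells and EC80 agonist wells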
V1aR counter = activates human V1a receptor in oxytocin agonist counter-screen; P37288; CHO-V1R cells, Fluo-8 calcium fluorescence, agonist mode; 0% DMSO, 100% 3 nM vasopressin; activation, % at 3 µM; 320,000 tested, 0.25% active;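 active means activation above the mean activation of all tested compounds plus 3 SD, per screening run, cut at about 20% in these data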;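 further: signal is peak over basal fluorescence ratio across a 100 second FLIPR read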
Hits are given with their value; i = inactive; nt = no result given. Hits are enriched below; roughly 2.3% of the tested compounds scored in any of these assays.

SMILES | TAAR1 agonist | OXTR agonist | OXTR potentiator | TAAR1 antagonist | V1aR counter
COc1ccc(CNC(=O)C2CCN(c3cc(C(=O)Nc4cccc(OC)c4)ccn3)CC2)cc1 | i | i | i | 49 | i
COCCCn1c(SCCc2ccccc2)nc2cc(OC)c(OC)cc2c1=N | i | i | i | 55.7 | i
CC(C)[N+](C)(C)CC#CC(O)(c1ccccc1)c1ccccc1 | i | i | i | i | i
COc1ccc(-c2csc(NCCc3nc4cc(Cl)c(Cl)cc4n3CCCO)n2)cc1 | i | i | i | 55 | i
Cc1ccc(NC(=O)CN2CCOCC2)cc1Cl | i | i | i | i | i
CCOCCCNC(=O)c1cc(-c2ccc(Br)s2)nc2ccccc12 | i | i | i | i | i
O=C(CCN1C(=O)NC2(CCCC2)C1=O)Nc1cccc(S(=O)(=O)N2CCOCC2)c1 | i | i | i | i | i
O=S(=O)(Cc1ccccc1)Nc1ccccc1 | i | i | i | i | i
NC(Cc1ccccc1)c1csc(Nc2ccc(C(F)(F)F)cn2)n1 (centres undefined) | 41 | nt | nt | i | nt
CN1CCN(C=Nc2nc3ccccc3nc2N2CCCC2)CC1 | i | i | i | i | i
COc1ccc(-c2csc(Nc3ccc(S(=O)(=O)Nc4cc(OC)nc(OC)n4)cc3)n2)cc1 | i | i | i | i | i
O=C(Nc1cccc(-c2csc(Nc3ccc(Cl)cc3)n2)c1)c1cc([N+](=O)[O-])cc(C(F)(F)F)c1 | i | i | i | i | i
O=C(Nc1cccs1)Nc1ccc(F)cc1F | 39 | i | i | i | i
CCOC(=O)c1ccccc1NC(=O)COC(=O)C1CCN(S(=O)(=O)c2ccccc2C(=O)OC)CC1 | i | i | i | 48.9 | i
CC(=O)c1cccc(NC(=O)Nc2cccs2)c1 | 42 | i | i | i | i
C[C@H]1CN([C@@H](C)CO)C(=O)c2cccc(NC(=O)Nc3ccc(C(F)(F)F)cc3)c2O[C@H]1CN(C)C | i | i | i | i | i
CCN(CC)CCNc1nc2c(c(=O)[nH]c(=O)n2C)n1CCCc1ccccc1 | i | i | i | i | i
CC(Oc1ccc(Cl)cc1)/C(N)=N/O (centres undefined) | i | i | i | i | i
Cc1ccc(C)c(N2CCN(C(=O)CCc3nc(-c4cccc(F)c4)no3)CC2)c1 | i | nt | nt | i | nt
O=C(COC(=O)c1ccccc1SCC(=O)N1CCCC1)Nc1ccccc1 | i | i | i | i | i
O=[N+]([O-])c1ccc(O)c(/C=N/n2cnc3ccccc32)c1 | i | 21 | i | i | i
CC(=O)Nc1ccc(C(=O)OCC(=O)N(c2ccccc2)C2CCCCC2)cc1 | i | i | i | 50 | i
CSC1=NSC2=NC(=O)/C(=C/c3coc4ccc(O)cc4c3=O)C(=N)N12 | 411.8 | 103.6 | i | 108.8 | 77.0
FC(F)(F)c1nc(-c2cccs2)ncc1-c1nnnn1-c1ccc(Cl)cc1 | i | i | i | 59 | i
CCSc1nsc(NC(=O)Nc2ccccc2F)n1 | i | i | i | i | i
SMILES | TAAR1 agonist | OXTR agonist | OXTR potentiator | TAAR1 antagonist | V1aR counter
COc1cccc(S(=O)(=O)NCc2ccc(C(=O)Nc3cccc(Cl)c3)cc2)c1 | i | i | i | 50 | i
COC(=O)C1=C[C@@H](C(=O)OC)C2C3=C(C(=O)C24CCCCC4)[C@H](C)n2c(=O)n(-c4ccccc4)c(=O)n2[C@@H]3C1 (some centres undefined) | i | i | i | 51.9 | i
Cn1ncc2c(Nc3ccc([N+](=O)[O-])cc3)nc(Cl)nc21 | 41 | nt | nt | i | nt
CCOc1cccc(NC(=O)c2ccc(S(=O)(=O)N(C)C)cc2)c1 | i | i | i | i | i
COc1cccc(NC(=O)CCc2nnc3ccc(N4CCN(c5cccc(OC)c5)CC4)nn23)c1 | nt | i | i | nt | i
COc1cccc(C#Cc2ccc3c(c2)O[C@@H](CN(C)C(=O)c2ccccn2)[C@@H](C)CN([C@H](C)CO)S3(=O)=O)c1 | i | nt | nt | 49 | nt
N=c1c2c(-c3ccccc3)c(-c3ccccc3)n(Cc3ccco3)c2ncn1Cc1ccccc1 | i | 21.4 | i | i | 22.6
Cc1ccccc1C1c2[nH]c3ccccc3c2C[C@H]2C(=O)N(c3ccccc3C(=O)NCCN3CCOCC3)C(=O)N12 (some centres undefined) | i | i | i | 50 | i
OCc1cccc(-c2cnc3c(Nc4cccc(OC(F)(F)C(F)F)c4)nccn23)c1 | i | nt | nt | 60 | nt
CCOC(=O)c1cnn2c(C(F)F)cc(C3CC3)nc12 | i | i | i | i | i
CC(C)c1cc(-c2cc(C(=O)NCc3ccccc3)on2)nc(NCC2CC2)n1 | 68 | 31 | i | 77 | 35
COc1cc(/C=C2\SC(=S)N(NS(=O)(=O)c3ccccc3)C2=O)cc(OC)c1OC | i | i | i | i | i
O=C(NCCc1cn2ccccc2n1)c1cc(COc2ccc3ncccc3c2)on1 | i | i | i | 86.7 | i
O=C1CC[C@H](OCc2ccccc2)CCN1[C@H](CSc1ccccc1)Cc1ccccc1 | i | i | i | i | i
COc1ccc(Cl)c(-c2cc(C(=O)NCc3ccco3)[nH]n2)c1 | i | nt | nt | i | nt
O=C(NCc1ccc(F)cc1)c1cc(-c2ccncc2)nc2ccccc12 | i | i | i | i | i
COc1cccc(OC)c1C(=O)NC(=S)Nc1cc(-c2nc3ccccc3[nH]2)ccc1Cl | i | i | i | 50 | i
Cc1[nH]c2ccccc2c1CC(=O)Nc1ccc(Nc2cccnc2)c(-c2ccc(F)c(F)c2)c1 | i | nt | nt | i | nt
COC(=O)C1=C[C@@H](C(=O)OC)C2C3=C(C(=O)C24CCCCC4)[C@H](C)n2c(=O)n(C)c(=O)n2[C@@H]3C1 (some centres undefined) | i | i | i | i | i
CC1=CC2=NC(=O)/C(=C/c3coc4ccc(Cl)cc4c3=O)C(=N)N2O1 | 43.2 | 55.4 | i | i | 33.5
Cc1ccc(S(=O)(=O)N2[C@@H](c3ccc(Cl)cc3)C(C(=O)O)=CC[C@H]2c2ccc(Cl)cc2)cc1 | i | i | i | 55 | i
O=C(NCc1ccncc1)C(=O)Nc1nc(C23CC4CC(CC(C4)C2)C3)cs1 | i | i | i | 50.1 | i
CC(C)c1ccc(N=c2c([N+](=O)[O-])nn(-c3ccc4c(c3)OCCO4)n2O)cc1 | i | i | i | 64.3 | i
OCCCc1nc2n(n1)C(c1cccs1)C=C(c1ccc(Br)cc1)N2 (centres undefined) | nt | 160.2 | i | nt | 109.0
Cc1ccccc1C(=O)N1CCN(c2ccc(NC(=S)NC(=O)c3ccco3)cc2)CC1 | i | i | i | 62 | i
CC(C)=CCc1c(O)ccc2c1OC(c1ccc(O)c(O)c1)CC2=O (centres undefined) | i | i | i | 57 | i
CC(C)C[C@H]1CN=C(Nc2ccccc2)N1CCC1CCCC1 | i | i | i | i | i
